Experimental data from ChEMBL document CHEMBL4145696 (J Med Chem, 2018).
Activity calls are given as the source filed them. No cut-off for these calls is given here.

What was measured:
[1] = Intrinsic clearance in mouse liver microsomes in presence of NADPH regeneration system
[2] = Half life in mouse liver microsomes in presence of NADPH regeneration system
[3] = Intrinsic clearance in rat liver microsomes in presence of NADPH regeneration system
A-375 [4] = assay: Cytotoxicity in human A375 cells assessed as reduction in cell viability incubated for 72 hrs by MTS assay; format: functional, cell-based; details: A-375, 72 h
[5] = Half life in human liver microsomes in presence of NADPH regeneration system
[6] = Intrinsic clearance in human liver microsomes in presence of NADPH regeneration system
M14 = assay: Cytotoxicity in human M14 cells assessed as reduction in cell viability incubated for 72 hrs by MTS assay; format: functional, cell-based; details: M14, 72 h
[7] = Half life in rat liver microsomes in presence of NADPH regeneration system
RPMI-7951 = assay: Cytotoxicity in human RPMI7951 cells assessed as reduction in cell viability incubated for 72 hrs by MTS assay; format: functional, cell-based; details: RPMI-7951, 72 h
A-375 [8] = assay: Antitumor activity against human A375 cells xenografted in mouse assessed as reduction in tumor weight at 15 mg/kg, ip dosed every other day for 2 weeks; format: functional; parameters: scale not given: the % may be the effect or the level left
Outline: (§1)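 Nude mice (6–8 weeks) implanted s.c. in dorsal flank with 2.5×10^6 log-phase A375 cells in serum-free, phenol red-free medium mixed with Matrigel. At ~100 mm³ tumours, randomized (n = 8); i.p. 100 μL every other day for 2 weeks in PEG300:PBS 1:1, vehicle control.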

Homo sapiens = organism: Homo sapiens; assay: Cytotoxicity in human DU145-TxR cells assessed as reduction in cell viability up to 1 uM incubated for 72 hrs by MTS assay; format: functional, cell-based
Outline: (§2)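 Prostate lines (parental PC-3 and DU-145, with paclitaxel- or docetaxel-resistant TxR sublines) grown in RPMI 1640 with 10% FBS and antibiotic/antimycotic at 37 °C, 5% CO2. Seeded at 1,800–3,500 cells/well overnight, then dosed at 10 concentrations, 0.03 nM–1 μM, plus DMSO vehicle, for 72 h, quadruplicate. MTS read at 490 nm; IC50 by nonlinear regression.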

A-375 [9] = assay: Antitumor activity against human A375 cells xenografted in mouse assessed as inhibition of tumor growth at 15 mg/kg, ip dosed every other day for 2 weeks relative to untreated control; format: functional; details: A-375, ip, 336 h, read-out: TGI; outline: as §1
A-375 [10] = assay: Antitumor activity against human A375 cells xenografted in mouse assessed as reduction in tumor volume at 15 mg/kg, ip dosed every other day for 2 weeks; format: functional, organism-based; outline: as §1
DU-145 = assay: Cytotoxicity in human DU145 cells assessed as reduction in cell viability incubated for 72 hrs by MTS assay; format: functional, cell-based; details: DU-145, 72 h; outline: as §2
A-375 [11] = assay: Antitumor activity against human A375 cells xenografted in mouse assessed as reduction in tumor weight at 30 mg/kg, ip dosed every other day for 2 weeks; format: functional, organism-based; outline: as §1
[12] = Cytotoxicity in human PC3-TxR cells assessed as reduction in cell viability incubated for 72 hrs by MTS assay; format: functional, cell-based
[13] = Resistance index, ratio of IC50 for cytotoxicity in human PC3-TxR cells to IC50 for cytotoxicity in human PC3 cells; format: functional
Outline: (§3)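 Prostate lines cultured in RPMI 1640 with 10% FBS at 37 °C and 5% CO2: parental PC-3 with paclitaxel-resistant PC-3/TxR, and parental DU-145 with docetaxel-resistant DU-145/TxR. Cells seeded at 1,800–3,500/well and left overnight, then exposed 72 h to 10 concentrations (0.03 nM–1 μM) or DMSO vehicle, in quadruplicate. MTS read at 490 nm; IC50s by nonlinear regression; index = resistant IC50/parental IC50.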

A-375 [14] = assay: Antitumor activity against human A375 cells xenografted in mouse assessed as inhibition of tumor growth at 30 mg/kg, ip dosed every other day for 2 weeks relative to untreated control; format: functional; details: A-375, ip, 336 h, read-out: TGI; outline: as §1
[15] = Resistance index, ratio of IC50 for cytotoxicity in human DU145-TxR cells to IC50 for cytotoxicity in human DU145 cells; format: functional; outline: as §3
A-375 [16] = assay: Antitumor activity against human A375 cells xenografted in mouse assessed as reduction in tumor volume at 30 mg/kg, ip dosed every other day for 2 weeks; format: functional, organism-based; outline: as §1
[17] = Cytotoxicity in human DU145-TxR cells assessed as reduction in cell viability incubated for 72 hrs by MTS assay; format: functional, cell-based; outline: as §2
Mus musculus [18] = assay: Toxicity in human A375 cells xenografted mouse assessed as effect on body weight at 30 mg/kg, ip dosed every other day for 2 weeks relative to untreated control; format: organism-based; details: in vivo, 336 h
PC-3 = assay: Cytotoxicity in human PC3 cells assessed as reduction in cell viability incubated for 72 hrs by MTS assay; format: functional, cell-based; details: PC-3, 72 h
Mus musculus [19] = assay: Toxicity in human A375 cells xenografted mouse assessed as effect on body weight at 15 mg/kg, ip dosed every other day for 2 weeks relative to untreated control; format: organism-based; details: in vivo, 336 h
Bos taurus = organism: Bos taurus; assay: Inhibition of bovine brain tubulin polymerization at 10 uM measured every 1 min for 20 mins by spectrophotometry

t1/2 [2]	t1/2 [5]	t1/2 [7]	CLint scaled ([1]; liver microsomes)	CLint scaled ([3]; liver microsomes)	CLint scaled ([6]; liver microsomes)	Structure (SMILES)	IC50 (A-375 [4])	IC50 (M14)	IC50 (RPMI-7951)	further results
0.82 h	1.28 h	0.18 h				COc1cc(C(=O)c2c[nH]c(-c3c[nH]c4ccccc34)n2)cc2c1OCO2	3.5 nM	5.6 nM		CLint scaled ([1]; microsomes): 69.6 mL/min/kg; CLint scaled ([3]; microsomes): 253 mL/min/kg; CLint scaled ([6]; microsomes): 16.3 mL/min/kg
						COc1cc(C(=O)c2c[nH]c(-c3c[nH]c4ccccc34)n2)cc2c1OCCCO2	32.2 nM	38.2 nM	47.7 nM	
						CC(=O)O[C@H]1C(=O)[C@@]2(C)[C@H]([C@H](OC(=O)c3ccccc3)[C@]3(O)C[C@H](OC(=O)[C@H](O)[C@@H](NC(=O)c4ccccc4)c4ccccc4)C(C)=C1C3(C)C)[C@]1(OC(C)=O)CO[C@@H]1C[C@@H]2O [PACLITAXEL]				Activity (A-375 [8]): 62.3%; Activity (Homo sapiens): inactive; inhibition in vivo at 15 mg/kg (A-375 [9]): 70.7%; Activity (A-375 [10]): Active; IC50 (DU-145): 1.5 nM
0.37 h	3.5 h	0.85 h	154 mL/min/kg	54.9 mL/min/kg	5.95 mL/min/kg	O=C(c1ccc2c(c1)OCCO2)c1c[nH]c(-c2c[nH]c3ccccc23)n1	159 nM	119 nM	214 nM	
2.28 h	3.77 h	2.55 h	25.1 mL/min/kg	18.3 mL/min/kg	5.5 mL/min/kg	O=C(c1ccc2c(c1)OCO2)c1c[nH]c(-c2c[nH]c3ccccc23)n1	191 nM	155 nM	236 nM	
						COc1cc(C(=O)c2c[nH]c(-c3c[nH]c4cccc(C)c34)n2)cc2c1OC=CO2		6.1 nM	8.8 nM	
2.03 h	2.13 h	0.9 h	28.2 mL/min/kg	51.9 mL/min/kg	9.76 mL/min/kg	COc1cc(C(=O)c2c[nH]c(-c3c[nH]c4ccccc34)n2)cc2c1OCCO2	21 nM	11.3 nM	29.2 nM	
						COc1cc(C(=O)c2c[nH]c(-c3cccc4[nH]ccc34)n2)cc2c1OC=CO2	17.1 nM	13.8 nM	34.8 nM	

Structure (SMILES)	t1/2 [2]	t1/2 [5]	t1/2 [7]	CLint scaled ([1]; liver microsomes)	CLint scaled ([3]; liver microsomes)	CLint scaled ([6]; liver microsomes)	IC50 (A-375 [4])	IC50 (M14)	IC50 (RPMI-7951)	further results
COc1cc(C(=O)c2c[nH]c(-c3c[nH]c4ccccc34)n2)cc2c1OC=CO2	1.42 h	2.69 h	3.57 h	40.3 mL/min/kg	13.1 mL/min/kg	7.7 mL/min/kg	1.1 nM	1.2 nM	3.3 nM	Activity (A-375 [11]): Active; IC50 [12]: 7.6 nM; Ratio IC50 [13]: 0.5; inhibition in vivo at 30 mg/kg (A-375 [14]): 73.9%; inhibition in vivo at 15 mg/kg (A-375 [9]): 54.8%; Ratio IC50 [15]: 1.9; Activity (A-375 [16]): Active; IC50 [17]: 81.5 nM; Activity (Mus musculus [18]): Non-Toxic; IC50 (PC-3): 15.2 nM; Activity (A-375 [10]): Active; IC50 (DU-145): 42.2 nM; Activity (Mus musculus [19]): Non-Toxic; inhibition (Bos taurus): Active
